These results are taken from ChEMBL document CHEMBL3244097, “Fluorinated retinoic acids and their analogues. 1. Synthesis and Biological activity of (4-methoxy-2,3,6-trimethylphenyl)nonatetraenoic acid analogues” (J Med Chem, 1979).

A value given as a limit tells only on which side of the number the result lay.

Data set [1] has as its system Mus musculus. In words: Toxicity in mouse assessed as hypervitaminosis dose compound treated ip daily monday through friday in first week and monday through thursday in second week measured after 1 day of last injection. It is filed as organism-based. The note with it: in vivo, 24 h. A digest of the protocol: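 Normal mice received retinoid suspended in water containing 0.1% carboxymethylcellulose and 0.01% Triton X-100, given intraperitoneally daily Monday–Friday in week 1 and Monday–Thursday in week 2. Hypervitaminosis, taken as the measure of toxicity, was scored 1 day after the last injection.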

Data set [2] relates to Mus musculus. In words: Antipapilloma activity against Hart Swiss albino mouse assessed as decrease in chemically-induced papillomas compound treated ip for 5 days/week for 2 weeks. It is filed as functional. A digest of the protocol: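 At least four doses were used. ED50, the dose giving a 50% decrease in papilloma diameter, was read from a plot of percent decrease versus log dose, fitted by least squares, with a correlation coefficient reported.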

The subject of data set [3] is Mus musculus. In words: Antipapilloma activity against Hart Swiss albino mouse assessed as decrease in chemically-induced papillomas at 40 mg/kg, ip for 5 days/week for 2 weeks. It counts as functional. The arrangement: scale not given: the % may be the effect or the level left. The note with it: route intraperitoneal.
Data set [4] has as its system Mus musculus. In words: Antipapilloma activity against Hart Swiss albino mouse assessed as decrease in chemically-induced papillomas at 20 mg/kg, ip for 5 days/week for 2 weeks. It is filed as functional. The arrangement: scale not given: the % may be the effect or the level left. The note with it: route intraperitoneal.
In data set [5] the test system is Mus musculus. In words: Antipapilloma activity against Hart Swiss albino mouse assessed as decrease in chemically-induced papillomas at 10 mg/kg, ip for 5 days/week for 2 weeks. It is filed as functional. On the set-up: scale not given: the % may be the effect or the level left. Particulars: route intraperitoneal.
Data set [6] deals with Mus musculus. In words: Antipapilloma activity against Hart Swiss albino mouse assessed as decrease in chemically-induced papillomas at 5 mg/kg, ip for 5 days/week for 2 weeks. It counts as functional. The arrangement: scale not given: the % may be the effect or the level left. The note with it: route intraperitoneal.
The subject of data set [7] is Mus musculus. In words: Antipapilloma activity against Hart Swiss albino mouse assessed as decrease in chemically-induced papillomas at 2.5 mg/kg, ip for 5 days/week for 2 weeks. Particulars: route intraperitoneal. The arrangement: scale not given: the % may be the effect or the level left. It is filed as functional.
Data set [8] concerns Mus musculus. In words: Antipapilloma activity against Hart Swiss albino mouse assessed as decrease in chemically-induced papillomas at 1.25 mg/kg, ip for 5 days/week for 2 weeks. It is filed as functional. On the set-up: scale not given: the % may be the effect or the level left. Particulars: route intraperitoneal.
Data set [9] concerns Mus musculus. In words: Antipapilloma activity against Hart Swiss albino mouse assessed as decrease in chemically-induced papillomas at 80 mg/kg, ip for 5 days/week for 2 weeks. It is filed as functional. The note with it: route intraperitoneal. On the set-up: scale not given: the % may be the effect or the level left.
Data set [10] relates to Mus musculus. In words: Antipapilloma activity against Hart Swiss albino mouse assessed as decrease in chemically-induced papillomas at 600 mg/kg, ip once weekly for 2 weeks. On the set-up: scale not given: the % may be the effect or the level left. Particulars: route intraperitoneal.
Data set [11] deals with Mus musculus. In words: Antipapilloma activity against Hart Swiss albino mouse assessed as decrease in chemically-induced papillomas at 1000 mg/kg, ip once weekly for 2 weeks. The arrangement: scale not given: the % may be the effect or the level left. Particulars: route intraperitoneal.

`COC(=O)/C=C(C)/C=C/C(F)=C(C)/C=C/c1c(C)cc(OC)c(C)c1C`: the Activity in data set [1] came to 50 mg/kg/day; in [3], 79%; in data set [4] it was 60%; in [5] it was 35%; in data set [6], 28%. Besides, the ED50 in data set [2] was determined as 13.8 mg/kg/day.

Regarding `COc1cc(C)c(/C=C/C(C)=C/C=C(F)/C(C)=C/C(=O)O)c(C)c1C`, the Activity is recorded as 25 mg/kg/day in [1]; 80% in [5]; 63% in [6]; 48% in data set [7]; 34% in [8]. Moreover, the ED50 in data set [2] turned out to be 2.7 mg/kg/day.

On to `CCOC(=O)/C=C(C)/C=C/C=C(C)/C=C/C1=C(C)CCCC1(C)C`, for which the Activity in [1] is given as 50 mg/kg/day; in [9] it was 47%; in data set [3], 36%; in data set [10], 76%; in data set [11], 85%. Further, the ED50 in data set [2] amounted to 48 mg/kg/day.

In the case of `CCOC(=O)/C=C(C)/C(F)=C/C(F)=C(C)/C=C/c1c(C)cc(OC)c(C)c1C`, the Activity is greater than 200 mg/kg/day in data set [1] and 33% in data set [9]. Further, the ED50 in data set [2] was greater than 80 mg/kg/day.

Regarding `CCOC(=O)/C(F)=C(C)/C=C/C=C(C)/C=C/C1=C(C)CCCC1(C)C`, the Activity in [1] amounted to 100 mg/kg/day; in [4] it was 40%. In addition, the ED50 in data set [2] was greater than 20 mg/kg/day.

Turning to `CCOC(=O)/C=C(C)/C(F)=C/C=C(C)/C=C/C1=C(C)CCCC1(C)C`, the Activity in data set [1] came out at 100 mg/kg/day; in data set [9] it was 83%; in data set [3] it was 67%; in data set [4] it was 33%; in data set [5], 33%. For the same compound, the ED50 in [2] stood at 24.3 mg/kg/day.

As to `COC(=O)/C=C(C)/C=C/C(F)=C(C)/C=C/C1=C(C)CCCC1(C)C`, the Activity in data set [1] is reported as 200 mg/kg/day; in [9], 60%. The ED50 in data set [2] is less than 80 mg/kg/day.

With `CCOC(=O)/C(F)=C(C)/C=C/C=C(C)/C=C/c1c(C)cc(OC)c(C)c1C`, the Activity in data set [1] is 12.5 mg/kg/day; in [5] it was 37%. Moreover, in data set [2], the ED50 is greater than 10 mg/kg/day.

Consider `CCOC(=O)/C=C(C)/C(F)=C\C=C(C)\C=C\c1c(C)cc(OC)c(C)c1C`, for which the Activity in data set [1] turned out to be 200 mg/kg/day; in data set [9] it was 56%. In addition, the ED50 in [2] was found to be 80 mg/kg/day.

Turning to `COC(=O)/C=C(C)/C=C/C(F)=C(C)\C=C\c1c(C)cc(OC)c(C)c1C`, the Activity in data set [1] was found to be 200 mg/kg/day; in data set [9], 17%. In addition, the ED50 in data set [2] was greater than 80 mg/kg/day.

On to `COC(=O)/C=C(C)/C=C/C=C(C)/C(F)=C/c1c(C)cc(OC)c(C)c1C`, for which the Activity is given as greater than 200 mg/kg/day in data set [1] and 3% in data set [9]. For the same compound, the 50% effective dose (ED50) in [2] was greater than 80 mg/kg/day.

`CCOC(=O)/C=C(C)/C=C/C=C(C)/C=C(\F)c1c(C)cc(OC)c(C)c1C`: in [2], the ED50 was greater than 40 mg/kg/day. Besides, the Activity in data set [3] is given as 40%.

For the compound `CCOC(=O)/C=C(C)/C=C/C=C(C)/C=C(/F)c1c(C)cc(OC)c(C)c1C`, the ED50 in [2] was greater than 40 mg/kg/day. The Activity in data set [3] is 26%.

Take `CCOC(=O)/C(F)=C(C)/C(F)=C/C=C(C)/C=C/c1c(C)cc(OC)c(C)c1C`: the Activity in data set [1] is greater than 200 mg/kg/day; in data set [9], 17%. In addition, in data set [2], the ED50 was greater than 80 mg/kg/day.

With `CCOC(=O)/C(F)=C(C)/C=C/C(F)=C(C)/C=C/c1c(C)cc(OC)c(C)c1C`, the Activity in data set [1] was greater than 200 mg/kg/day; in data set [9] it was 35%. For the same compound, the median effective dose (ED50) in [2] is greater than 80 mg/kg/day.

With `CCOC(=O)\C=C(/C=C/C=C(C)/C=C/c1c(C)cc(OC)c(C)c1C)C(F)(F)F`, the Activity is greater than 200 mg/kg/day in data set [1] and -2% in data set [9]. Further, in [2], the ED50 was greater than 80 mg/kg/day.

For the compound `COC(=O)/C=C(C)/C=C/C=C(\C=C\c1c(C)cc(OC)c(C)c1C)C(F)(F)F`, the Activity in data set [1] was greater than 200 mg/kg/day; in data set [9], 25%. The ED50 in [2] is greater than 80 mg/kg/day.

Take `COc1cc(C)c(/C=C/C(C)=C(F)/C=C/C(C)=C/C(=O)O)c(C)c1C`: the Activity came out at 50 mg/kg/day in data set [1]; 87% in [4]; 54% in [5]; 30% in data set [6]; 28% in data set [7]. Moreover, in data set [2], the ED50 amounted to 7.1 mg/kg/day.

Regarding `CCNC(=O)/C=C(C)/C(F)=C/C=C(C)/C=C/c1c(C)cc(OC)c(C)c1C`, the Activity in [1] came to 50 mg/kg/day; in data set [4] it was 67%; in data set [5], 73%. Besides, the median effective dose (ED50) in [2] is less than 10 mg/kg/day.

As for `CCNC(=O)/C=C(C)/C=C/C(F)=C(C)/C=C/c1c(C)cc(OC)c(C)c1C`, the Activity in data set [1] is on record as 200 mg/kg/day; in [9] it was 53%. For the same compound, the ED50 in [2] is 80 mg/kg/day.

Consider `CCOC(=O)/C=C(C)/C(F)=C/C=C(C)/C=C/c1c(C)cc(OC)c(C)c1C`, for which the Activity in data set [1] worked out at 50 mg/kg/day; in [9], 82%; in data set [3] it was 69%; in data set [4], 62%; in [5], 76%; in [6] it was 43%. Further, in data set [2], the ED50 stood at 4 mg/kg/day.

With `COC(=O)/C=C(C)/C=C(F)/C=C(C)/C=C/c1c(C)cc(OC)c(C)c1C` (mixture of isomers), the Activity in data set [1] was greater than 200 mg/kg/day; in data set [9], 25%. Moreover, in data set [2], the ED50 was greater than 80 mg/kg/day.

In the case of `COc1cc(C)c(/C=C/C(C)=C/C=C/C(C)=C/C(=O)O)c(C)c1C` [ACITRETIN], the Activity in data set [1] is reported as 100 mg/kg/day; in data set [3], 90%; in data set [4], 66%; in data set [5], 43%; in data set [6], 18%. In [2], the ED50 was 12.5 mg/kg/day.

In the case of `CCOC(=O)/C=C(C)/C=C/C=C(C)/C=C/c1c(C)cc(OC)c(C)c1C` [ETRETINATE], the Activity is 100 mg/kg/day in data set [1]; 47% in data set [9]; 33% in data set [3]; 29% in [4]; 9% in data set [5]. Also, the ED50 in data set [2] was found to be 80 mg/kg/day.

On to `CCNC(=O)/C=C(C)/C=C/C=C(C)/C=C/c1c(C)cc(OC)c(C)c1C` [MOTRETINIDE], for which the Activity is given as 50 mg/kg/day in data set [1]; 73.8% in [3]; 54% in data set [4]; 23% in data set [5]; 11% in data set [6]. Besides, the ED50 in data set [2] was determined as 19.2 mg/kg/day.

A word on the ED50: it is the midpoint of the dose-response relation.
